Values after ≈ are worked out from the molar mass of the structure shown.
Assays:
Enterococcus faecalis = assay: Antimicrobial activity against vancomycin-resistant Enterococcus faecalis BM4166 after 24 hrs by microtiter plate based antimicrobial assay; assay type: functional
Procedure, shortened: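 VanA-type vancomycin-resistant E. faecalis BM4166, with inducible resistance that switches cell-wall precursors from D-Ala-D-Ala to D-Ala-D-Lac on glycopeptide exposure. MIC measured in a microtiter plate format. Unstable hydrazine analogues were assayed within one day of deprotection, as crude material without HPLC purification.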

Staphylococcus aureus = assay: Antimicrobial activity against vancomycin-sensitive Staphylococcus aureus ATCC 25923 after 24 hrs by microtiter plate based antimicrobial assay; assay type: functional; conditions: ATCC 25923, 24 h
Procedure, shortened: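 Microtiter plate broth assay against vancomycin-sensitive S. aureus ATCC 25923. Unstable hydrazine-bearing analogues were tested within one day of freeing the hydrazine. They were used as crude deprotected material without reverse-phase HPLC purification, because purification caused decomposition.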

Row | SMILES | MIC (Enterococcus faecalis) [µg/mL] | MIC (Staphylococcus aureus) [µg/mL]
1 | CN[C@H](Cc1cccc(NC(=N)N)c1)C(=O)N[C@H]1C(=O)N[C@@H](CC(N)=O)C(=O)N[C@H]2C(=O)N[C@H]3C(=O)N[C@H](C(=O)N[C@H](C(=O)O)c4cc(O)cc(O)c4-c4cc3ccc4O)[C@H](O)c3ccc(c(Cl)c3)Oc3cc2cc(c3O)Oc2ccc(cc2Cl)[C@H]1O.O=C(O)C(F)(F)F | 320 | 10
2 | CN[C@H](Cc1cccc(NN)c1)C(=O)N[C@H]1C(=O)N[C@@H](CC(N)=O)C(=O)N[C@H]2C(=O)N[C@H]3C(=O)N[C@H](C(=O)N[C@H](C(=O)O)c4cc(O)cc(O)c4-c4cc3ccc4O)[C@H](O)c3ccc(c(Cl)c3)Oc3cc2cc(c3O)Oc2ccc(cc2Cl)[C@H]1O.O=C(O)C(F)(F)F | 320 | 10
3 | CN[C@H](Cc1cccc(N)c1)C(=O)N[C@H]1C(=O)N[C@@H](CC(N)=O)C(=O)N[C@H]2C(=O)N[C@H]3C(=O)N[C@H](C(=O)N[C@H](C(=O)O)c4cc(O)cc(O)c4-c4cc3ccc4O)[C@H](O)c3ccc(c(Cl)c3)Oc3cc2cc(c3O)Oc2ccc(cc2Cl)[C@H]1O.O=C(O)C(F)(F)F | 320 | 20
4 | CN[C@H](Cc1cccc(CN)c1)C(=O)N[C@H]1C(=O)N[C@@H](CC(N)=O)C(=O)N[C@H]2C(=O)N[C@H]3C(=O)N[C@H](C(=O)N[C@H](C(=O)O)c4cc(O)cc(O)c4-c4cc3ccc4O)[C@H](O)c3ccc(c(Cl)c3)Oc3cc2cc(c3O)Oc2ccc(cc2Cl)[C@H]1O.O=C(O)C(F)(F)F | 640 | > 10
5 | CN[C@H](COC(C)(C)C)C(=O)N[C@H]1C(=O)N[C@@H](CC(N)=O)C(=O)N[C@H]2C(=O)N[C@H]3C(=O)N[C@H](C(=O)N[C@H](C(=O)O)c4cc(O)cc(O)c4-c4cc3ccc4O)[C@H](O)c3ccc(c(Cl)c3)Oc3cc2cc(c3O)Oc2ccc(cc2Cl)[C@H]1O.O=C(O)C(F)(F)F | 320 | 20
6 | CN[C@@H](C(=O)N[C@H]1C(=O)N[C@@H](CC(N)=O)C(=O)N[C@H]2C(=O)N[C@H]3C(=O)N[C@H](C(=O)N[C@H](C(=O)O)c4cc(O)cc(O)c4-c4cc3ccc4O)[C@H](O)c3ccc(c(Cl)c3)Oc3cc2cc(c3O)Oc2ccc(cc2Cl)[C@H]1O)[C@H](C)O.O=C(O)C(F)(F)F | 800 | 40
7 | CN[C@H](CO)C(=O)N[C@H]1C(=O)N[C@@H](CC(N)=O)C(=O)N[C@H]2C(=O)N[C@H]3C(=O)N[C@H](C(=O)N[C@H](C(=O)O)c4cc(O)cc(O)c4-c4cc3ccc4O)[C@H](O)c3ccc(c(Cl)c3)Oc3cc2cc(c3O)Oc2ccc(cc2Cl)[C@H]1O.O=C(O)C(F)(F)F | 800 | 40
8 | CCNC(=O)Nc1cccc(C[C@@H](NC)C(=O)N[C@H]2C(=O)N[C@@H](CC(N)=O)C(=O)N[C@H]3C(=O)N[C@H]4C(=O)N[C@H](C(=O)N[C@H](C(=O)O)c5cc(O)cc(O)c5-c5cc4ccc5O)[C@H](O)c4ccc(c(Cl)c4)Oc4cc3cc(c4O)Oc3ccc(cc3Cl)[C@H]2O)c1.O=C(O)C(F)(F)F | 640 | 31
9 | CN[C@H](Cc1cccc(CNN)c1)C(=O)N[C@H]1C(=O)N[C@@H](CC(N)=O)C(=O)N[C@H]2C(=O)N[C@H]3C(=O)N[C@H](C(=O)N[C@H](C(=O)O)c4cc(O)cc(O)c4-c4cc3ccc4O)[C@H](O)c3ccc(c(Cl)c3)Oc3cc2cc(c3O)Oc2ccc(cc2Cl)[C@H]1O.O=C(O)C(F)(F)F | 170 | 1.25
10 | CN[C@H](CCNN)C(=O)N[C@H]1C(=O)N[C@@H](CC(N)=O)C(=O)N[C@H]2C(=O)N[C@H]3C(=O)N[C@H](C(=O)N[C@H](C(=O)O)c4cc(O)cc(O)c4-c4cc3ccc4O)[C@H](O)c3ccc(c(Cl)c3)Oc3cc2cc(c3O)Oc2ccc(cc2Cl)[C@H]1O.O=C(O)C(F)(F)F | > 400 | 10
11 | CN[C@H](CC(C)C)C(=O)N[C@H]1C(=O)N[C@@H](CC(N)=O)C(=O)N[C@H]2C(=O)N[C@H]3C(=O)N[C@H](C(=O)N[C@H](C(=O)O)c4cc(O)cc(O)c4-c4cc3ccc4O)[C@H](O)c3ccc(c(Cl)c3)Oc3cc2cc(c3O)Oc2ccc(cc2Cl)[C@H]1O [VANCOMYCIN AGLYCON] | 640 (≈ 559 µM) | 0.625 (≈ 0.546 µM)
12 | CN[C@H](CC(C)C)C(=O)N[C@H]1C(=O)N[C@@H](CC(N)=O)C(=O)N[C@H]2C(=O)N[C@H]3C(=O)N[C@H](C(=O)N[C@H](C(=O)O)c4cc(O)cc(O)c4-c4cc3ccc4O)[C@H](O)c3ccc(c(Cl)c3)Oc3cc2cc(c3O[C@@H]2O[C@H](CO)[C@@H](O)[C@H](O)[C@H]2O[C@H]2C[C@](C)(N)[C@H](O)[C@H](C)O2)Oc2ccc(cc2Cl)[C@H]1O [VANCOMYCIN] | 2000 (≈ 1380 µM) | 1.25 (≈ 0.863 µM)

Source: ChEMBL document CHEMBL1140949, “Synthesis and evaluation of vancomycin aglycon analogues that bear modifications in the N-terminal D-leucyl amino acid” (2009)
